From ChEMBL document CHEMBL4706565, “Anti-glioma effects of 2-aminothiophene-3-carboxamide derivatives, ANO1 channel blockers” (Eur J Med Chem, 2020)
pIC50: −log10 of the molar value. Values belong to the molecule of their own block, whether it stands above or below them.

Tests used:
[1] = target: T1, Anoctamin-1 (Homo sapiens) (UniProt Q5XXA6); test: Inhibition of human ANO1 channel expressed in HEK293 cells at 10 uM incubated for 10 mins by FLIPR assay relative to control; type: cell-based
T1 sequence (whole entry): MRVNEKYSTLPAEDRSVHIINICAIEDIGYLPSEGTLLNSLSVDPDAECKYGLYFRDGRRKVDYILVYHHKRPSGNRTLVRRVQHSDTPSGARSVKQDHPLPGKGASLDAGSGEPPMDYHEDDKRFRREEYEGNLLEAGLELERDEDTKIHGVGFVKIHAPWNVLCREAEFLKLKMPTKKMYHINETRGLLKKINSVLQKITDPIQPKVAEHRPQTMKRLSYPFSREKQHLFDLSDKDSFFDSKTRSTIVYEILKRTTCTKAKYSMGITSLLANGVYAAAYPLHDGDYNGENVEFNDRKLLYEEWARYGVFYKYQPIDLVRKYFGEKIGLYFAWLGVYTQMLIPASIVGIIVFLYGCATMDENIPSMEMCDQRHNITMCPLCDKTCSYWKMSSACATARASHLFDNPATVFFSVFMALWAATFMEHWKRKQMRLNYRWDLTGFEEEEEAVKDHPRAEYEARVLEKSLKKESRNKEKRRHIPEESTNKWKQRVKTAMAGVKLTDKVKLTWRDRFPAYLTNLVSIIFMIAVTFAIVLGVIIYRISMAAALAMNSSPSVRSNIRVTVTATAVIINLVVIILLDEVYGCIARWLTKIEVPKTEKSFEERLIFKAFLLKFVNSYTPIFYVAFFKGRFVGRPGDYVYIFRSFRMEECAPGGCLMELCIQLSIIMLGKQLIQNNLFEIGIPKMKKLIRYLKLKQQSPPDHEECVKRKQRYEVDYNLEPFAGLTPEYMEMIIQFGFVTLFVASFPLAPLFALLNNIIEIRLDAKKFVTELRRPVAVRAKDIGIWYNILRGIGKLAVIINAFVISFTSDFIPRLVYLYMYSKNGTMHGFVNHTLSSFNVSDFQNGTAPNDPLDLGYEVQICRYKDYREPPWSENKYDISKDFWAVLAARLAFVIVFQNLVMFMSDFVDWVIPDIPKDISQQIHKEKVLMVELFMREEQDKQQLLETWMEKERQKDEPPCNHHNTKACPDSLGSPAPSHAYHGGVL
Outline: (§1)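 HEK293 cells expressing human ANO1, 50,000 cells/well, plated overnight. Loaded with FLIPR Red membrane-potential dye in HEPES-buffered saline (pH 7.4) for 40-60 min at room temperature. Compound added for 10 min at room temperature, final DMSO 0.5%.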

Anoctamin-1 [2] = target: T2, Anoctamin-1 (Mus musculus, UniProt Q8BHY3); test: Inhibition of GFP-fused mouse ANO1 channel expressed in HEK293A cells assessed as inhibition of ATP-induced channel current amplitude at membrane potential of +80 mV by patch clamp electrophysiology assay; type: cell-based, HEK293-A
T2 sequence (Q8BHY3 whole entry): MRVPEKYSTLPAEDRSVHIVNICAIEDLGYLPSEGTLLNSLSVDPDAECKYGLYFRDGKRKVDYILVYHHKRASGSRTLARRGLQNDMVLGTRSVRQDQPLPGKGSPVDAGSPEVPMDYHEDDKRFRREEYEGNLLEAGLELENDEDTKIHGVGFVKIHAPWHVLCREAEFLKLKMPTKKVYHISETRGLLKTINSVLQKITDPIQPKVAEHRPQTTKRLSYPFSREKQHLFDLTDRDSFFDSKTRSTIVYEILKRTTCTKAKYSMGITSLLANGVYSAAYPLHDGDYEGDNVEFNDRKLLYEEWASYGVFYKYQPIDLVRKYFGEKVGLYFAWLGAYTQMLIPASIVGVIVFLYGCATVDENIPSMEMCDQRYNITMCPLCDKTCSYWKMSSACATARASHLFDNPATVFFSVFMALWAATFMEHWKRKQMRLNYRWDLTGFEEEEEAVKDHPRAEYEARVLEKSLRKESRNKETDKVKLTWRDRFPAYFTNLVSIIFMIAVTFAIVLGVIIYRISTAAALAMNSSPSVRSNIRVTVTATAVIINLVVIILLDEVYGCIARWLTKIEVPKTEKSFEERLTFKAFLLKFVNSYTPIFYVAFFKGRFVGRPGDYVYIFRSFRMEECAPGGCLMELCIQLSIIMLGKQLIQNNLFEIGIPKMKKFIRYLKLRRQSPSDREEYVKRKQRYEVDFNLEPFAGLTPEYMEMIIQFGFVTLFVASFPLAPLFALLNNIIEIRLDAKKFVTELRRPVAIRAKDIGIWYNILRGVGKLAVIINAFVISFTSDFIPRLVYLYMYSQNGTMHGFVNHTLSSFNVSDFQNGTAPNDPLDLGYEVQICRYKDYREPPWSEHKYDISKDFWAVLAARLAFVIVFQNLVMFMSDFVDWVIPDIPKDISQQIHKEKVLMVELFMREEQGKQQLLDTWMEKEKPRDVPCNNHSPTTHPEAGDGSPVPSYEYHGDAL
Outline: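 Whole-cell recording at room temperature in HEK293A cells transfected with GFP-mANO1, GFP-mANO2 or GFP-mTTYH1. 1 s ramps from +80 to -80 mV, holding potential -10 mV. For ANO1/ANO2: pipette CsCl 146 mM with Ca-EGTA-NMDG, pH 7.3; bath NaCl-based, pH 7.3. For TTYH1: Tris-aspartate pipette (pH 7.2) and Tris-HCl bath (pH 7.4), with […] and BaCl2 added to block K+ channels, and hypotonic (220 mOsm/kg) bath. Washout recordings assessed reversibility.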

Anoctamin-1 [3] = target: T3, Anoctamin-1 (Homo sapiens, UniProt Q5XXA6); test: Inhibition of human ANO1 channel expressed in HEK293 cells incubated for 10 mins by FLIPR assay; type: cell-based; outline: as §1
T3 sequence (Q5XXA6 whole entry): T1 sequence (whole entry)

U138-MG [4] = test: Antiproliferative activity against human U138 cells overexpressing ANO1 assessed as reduction in cell viability at 100 uM measured after 72 hrs by Celltiter-glo assay; type: functional
Outline: (§2)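 5.0×10^3 cells/well seeded, overnight, then compounds added as 1:4 serial dilutions in DMSO; viability read after 72 h with CellTiter-Glo luminescence. GI50 from fitted dose-response curves; triplicate wells, SD from three independent experiments. DMEM for U251 and U138, MEM for U87MG, both with 10% FBS and pen/strep, 37 °C, 5% CO2.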

[5] = Antiproliferative activity against mouse primary astrocytes assessed as reduction in cell viability at 100 uM measured after 72 hrs by Celltiter-Glo luminescent assay; type: cell-based, Astrocyte
Outline: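 Primary astrocytes isolated from adult mouse brain by a previously reported method. 5.0×10^3 cells/well, compound as 1:4 serial DMSO dilutions, CellTiter-Glo viability at 72 h.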

U-251 [6] = test: Antiproliferative activity against human U251 cells overexpressing ANO1 assessed as reduction in cell viability at 100 uM measured after 72 hrs by Celltiter-glo assay; type: functional; outline: as §2
U-87 MG [7] = test: Antiproliferative activity against human U87MG cells overexpressing ANO1 assessed as reduction in cell viability at 100 uM measured after 72 hrs by Celltiter-glo assay; type: functional, U-87MG ATCC; outline: as §2
U-251 [8] = test: Antiproliferative activity against human U251 cells overexpressing ANO1 assessed as reduction in cell viability measured after 72 hrs by Celltiter-glo assay; type: functional; outline: as §2
U138-MG [9] = test: Antiproliferative activity against human U138 cells overexpressing ANO1 assessed as reduction in cell viability measured after 72 hrs by Celltiter-glo assay; type: functional; outline: as §2
U-87 MG [10] = test: Antiproliferative activity against human U87MG cells overexpressing ANO1 assessed as reduction in cell viability measured after 72 hrs by Celltiter-glo assay; type: functional, U-87MG ATCC; outline: as §2

inhibition [1]: 51.5%
Compound: NC(=O)c1c(NC(=O)c2ccco2)sc2c1CCC2

pIC50 (Anoctamin-1 [2]): 5.39 | pIC50 (Anoctamin-1 [3]): 5.32 | inhibition [1]: 67.9%
Compound: CC(C)(C)C(=O)Nc1sc2c(c1C(N)=O)CCCCC2
inhibition at 100 µM (U138-MG [4]): < 50% | inhibition at 72 h, 100 µM [5]: < 50% | inhibition at 100 µM (U-251 [6]): < 50% | inhibition at 100 µM (U-87 MG [7]): < 50%

pIC50 (Anoctamin-1 [2]): 7.52
Compound: COc1ccccc1/C=N/NC(=O)COc1ccc(Cl)cc1C

inhibition [1]: 12.5%
Compound: CC(C)(C)C(=O)Nc1sc2c(c1C(N)=O)CCC2

inhibition [1]: < 10%
Compound: NC(=O)c1c(NC(=O)c2ccccc2)sc2c1CCC2

inhibition [1]: 15.4%
Compound: NC(=O)c1c(N)sc2c1CCC2

inhibition [1]: 16.3%
Compound: NC(=O)c1c(NC(=S)NC(=O)c2ccc3c(c2)OCO3)sc2c1CCC2

inhibition [1]: 12.3%
Compound: NC(=O)c1c(NC(=S)NC(=O)c2ccc3c(c2)OCCO3)sc2c1CCC2

Second part, the molecule before the results:

Compound: CC(C)(C)C(=O)Nc1sccc1C(N)=O
inhibition [1]: < 10%

Compound: NC(=O)c1ccsc1NC(=O)c1ccco1
inhibition [1]: 39.5%

Compound: NC(=O)c1c(NC(=S)NC(=O)c2ccccc2)sc2c1CCC2
GI50 (U-251 [8]): 24.4 µM | pIC50 (Anoctamin-1 [2]): 5.58 | GI50 (U138-MG [9]): 17.1 µM | pIC50 (Anoctamin-1 [3]): 5.55 | inhibition [1]: 70.5% | GI50 (U-87 MG [10]): 26 µM

Compound: CC(C)(C)C1CCc2c(sc(NC(=S)NC(=O)c3ccco3)c2C(N)=O)C1 (centres undefined)
inhibition [1]: 13.8%

Compound: NC(=O)c1c(NC(=S)NC(=O)c2ccco2)sc2c1CCCCC2
inhibition [1]: 21.8%

Compound: NC(=O)c1c(NC(=O)c2ccccc2)sc2c1CCCCC2
inhibition [1]: 12.1%

Compound: NC(=O)c1c(NC(=S)NC(=O)c2ccco2)sc2c1CCC2
inhibition [1]: < 10%

Compound: NC(=O)c1c(N)sc2c1CCCCC2
inhibition [1]: < 10%

Compound: NC(=O)c1c(NC(=S)NC(=O)c2ccccc2Cl)sc2c1CCC2
GI50 (U-251 [8]): 94.6 µM | pIC50 (Anoctamin-1 [2]): 5.51 | pIC50 (Anoctamin-1 [3]): 5.64 | inhibition [1]: 76.7% | inhibition at 100 µM (U138-MG [4]): < 50% | inhibition at 72 h, 100 µM [5]: < 50% | inhibition at 100 µM (U-87 MG [7]): < 50%
